“And” between values parts separate entries of the source, which are not always exact repeats. Identical values can stand only once.
Columns and labels:
[1] = system: Rattus norvegicus; assay: Hypolipidemic activity was assessed by measuring cholesterol in Sprague-Dawley male rats at 50 mg/kg; type: functional
In short: (§1)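 Male Sprague-Dawley rats (185-g mean bodyweight) on a normal diet were dosed orally for 4 consecutive days at 50 mg/kg or 200 mg/kg. They were fasted 18 h, and blood was drawn from the abdominal aorta 24 h after the last dose. Serum total cholesterol, triglycerides (mg/100 mL) and lipoprotein α-cholesterol (% of total cholesterol) were measured. Groups of 10–40 rats were compared with controls by Student's t test.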

[2] = system: Rattus norvegicus; assay: Hypolipidemic activity was assessed by measuring alpha-cholesterol in Sprague-Dawley male rats at 50 mg/kg; type: functional; in short: as §1
[3] = Evaluated for the dose that causes 50 % lethality in Sprague-Dawley male rats; type: ADME, organism-based; settings: rat, in vivo
[4] = system: Rattus norvegicus; assay: Hypolipidemic activity was assessed by measuring liver weight in Sprague-Dawley male rats at 200 mg/kg; type: functional
In short: (§2)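 Sprague-Dawley rats were fed the hyperlipidemic Nath's diet for 15 days and dosed orally at 50 or 200 mg/kg, or at 6.25, 12.5 and 25 mg/kg on a diet with 0.5% cholesterol and cholic acid. After an 18-h fast they were killed on day 16, 24 h after the last dose. Serum total cholesterol and triglycerides were assayed, and liver weight was expressed per 100 g bodyweight. Groups were compared with Nath's-diet controls by Student's t test.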

[5] = system: Rattus norvegicus; assay: Hypolipidemic activity was assessed by measuring liver weight in Sprague-Dawley male rats at 50 mg/kg; type: functional
[6] = system: Rattus norvegicus; assay: Hypolipidemic activity was assessed by measuring triglycerides in Sprague-Dawley male rats at 50 mg/kg; type: functional; in short: as §1
[7] = system: Rattus norvegicus; assay: Hyperlipidemic activity was assessed by measuring triglycerides in Sprague-Dawley male rats at 200 mg/kg; type: functional; in short: as §2
[8] = system: Rattus norvegicus; assay: Hypolipidemic activity was assessed by measuring body weight in F 344 rats at 20 mg/kg
[9] = system: Rattus norvegicus; assay: Hyperlipidemic activity was assessed by measuring cholesterol in Sprague-Dawley male rats at 200 mg/kg
[10] = system: Rattus norvegicus; assay: Hypolipidemic activity was assessed in Variation of palmitoyl-CoA oxide (umol/min mg) in F 344 rats at 20 mg/kg
[11] = system: Rattus norvegicus; assay: Hypolipidemic activity was assessed in Variation of the enoyl-CoA oxide (umol/min mg) in F 344 rats at 20 mg/kg
[12] = system: Rattus norvegicus; assay: Hypolipidemic activity was assessed in Variation of the liver enzyme catalase was expressed as units per mg of protein. in F 344 rats at 20 mg/kg
[13] = system: Rattus norvegicus; assay: Hypolipidemic activity was assessed in Variation of the carnitine acetyl transferase was expressed as units per mg of protein in F 344 rats at 20 mg/kg
[14] = species: Rattus norvegicus; assay: (§3) Compound was evaluated for the dose that causes […] in Sprague-Dawley male rats; type: functional
[15] = system: Rattus norvegicus; assay: Hypolipidemic activity was assessed by measuring cholesterol in Sprague-Dawley male rats at 200 mg/kg; type: functional; in short: as §1
[16] = system: Rattus norvegicus; assay: Hypolipidemic activity was assessed by measuring alpha-cholesterol in Sprague-Dawley male rats at 200 mg/kg; type: functional; in short: as §1
[17] = species: Rattus norvegicus; assay: Compound dose that causes […] in Sprague-Dawley male rats; type: functional
[18] = system: Rattus norvegicus; assay: Hyperlipidemic activity was assessed by measuring liver weight in Sprague-Dawley male rats at 50 mg/kg; type: functional; in short: as §2
[19] = system: Rattus norvegicus; assay: Hypolipidemic activity was assessed by measuring triglycerides in Sprague-Dawley male rats at 200 mg/kg; type: functional; in short: as §1
[20] = system: Rattus norvegicus; assay: Hyperlipidemic activity was assessed by measuring triglycerides in Sprague-Dawley male rats at 50 mg/kg; type: functional; in short: as §2
[21] = system: Rattus norvegicus; assay: Hypolipidemic activity was assessed in Variation of the liver enzyme catalase was expressed as units per mg of protein in F 344 rats at 20 mg/kg
[22] = as §3; type: ADME, organism-based; settings: rat, in vivo
[23] = system: Rattus norvegicus; assay: Hyperlipidemic activity was assessed by measuring cholesterol in Sprague-Dawley male rats at 50 mg/kg; type: functional; in short: as §2
[24] = system: Rattus norvegicus; assay: Hypolipidemic activity was assessed inVariation of the enoyl-CoA oxide (umol/min mg) in F 344 rats at 20 mg/kg
[25] = system: Rattus norvegicus; assay: Hypolipidemic activity was assessed in variation of palmitoyl-CoA oxide (umol/min mg) in F 344 rats at 20 mg/kg
[26] = system: Rattus norvegicus; assay: Hypolipidemic activity was assessed in variation of the liver enzyme catalase was expressed as units per mg of protein in F 344 rats at 20 mg/kg
[27] = dose 20 mg/kg, in the assay text read “F 344 rats at 20 mg/kg” for “Sprague-Dawley male rats at 50 mg/kg”

Compound | Cholesterol [1] | Alpha-cholesterol ([2]; dose 50 mg/kg) | LD50 [3] | Liver weight [5, 27] | Triglycerides [6] | Body weight [8] | Cholesterol [15] | Alpha-cholesterol [16] | Triglycerides [19] | LD50 [22] | also measured
Cc1cccc(Nc2cc(Cl)nc(N(C)C)n2)c1C [LODINIXIL] | 57.8 mg 100ml-1 | 69.6% | < 2500 mg/kg | 3.9 g (100g of body weight)-1 | 96.5 mg/100 mL | 268 g | – | – | – | – | Liver weight [4]: 5.97 g 100g-1; Triglycerides [7]: <182 mg 100ml-1; Cholesterol [9]: 771 mg 100ml-1; Palmitoyl-CoA oxid [10]: 0.015 µM/min/mg; Enoyl-CoA hydratase [11]: 3.8 µM/min/mg; Catalase [12]: 38 U/mg protein; Carnitine acetyl transferase [13]: 7 U/mg protein
CCOc1nc(Nc2cccc(C)c2C)nc(SCC(=O)O)n1 | – | – | – | 3.1 g (100g of body weight)-1 | – | 248 g | 70.3 mg 100ml-1 | <82.2% | < 76.1 mg/100 mL | – | Cholesterol [14]: 1054.8 mg 100ml-1; LD50 [17]: 1120 mg/kg; Liver weight [18]: 6.53 g 100g-1; Triglycerides [20]: <214.3 mg 100ml-1; Catalase [21]: 50 U/mg protein
Cc1cccc(N(C)c2cc(Cl)nc(S)n2)c1C | – | – | – | – | – | – | 65.8 mg 100ml-1 | 74.4% | < 79.1 mg/100 mL | 1780 mg/kg | –
CCOc1cc(Nc2cccc(C)c2C)nc(SCC(=O)NCCO)n1 | <65.7 mg 100ml-1 | 76.6% | 2500 mg/kg | 5.9 g (100g of body weight)-1 | < 64.3 mg/100 mL | 192 g | – | – | – | – | Cholesterol [23]: <479.8 mg 100ml-1; Liver weight [18]: 6.85 g 100g-1; Triglycerides [20]: <206.6 mg 100ml-1; Catalase [21]: 67.5 U/mg protein
Cc1cccc(Nc2cc(Cl)nc(OCC(=O)O)n2)c1C | <57.3 mg 100ml-1 | <83.8% | 1080 mg/kg | 4.5 g (100g of body weight)-1 | < 67.3 mg/100 mL | 245 g | – | – | – | – | Cholesterol [23]: <548.8 mg 100ml-1; Liver weight [18]: 6.29 g 100g-1; Triglycerides [20]: <215.6 mg 100ml-1; Enoyl-CoA hydratase [24]: 2.5 µM/min/mg; Palmitoyl-CoA oxid [25]: 0.088 µM/min/mg; Catalase [26]: 77 U/mg protein; Carnitine acetyl transferase [13]: 10 U/mg protein
CN(C)c1cc(Cl)nc(N(C)C)n1 | <103.7 mg 100ml-1 | – | < 2500 mg/kg | – | – | – | – | – | – | – | Alpha-cholesterol ([2]; dose 200 mg/kg, in the assay text read “200 mg/kg” for “50 mg/kg”): 75.7%
CCCCCCCCSc1nc(Cl)cc(Nc2cccc(C)c2C)n1 | 63.2 mg 100ml-1 | 67.7% | – | – | 96.5 mg/100 mL | – | – | – | – | – | –
Cc1cccc(N(C)c2cc(Cl)nc(N(C)C)n2)c1C | – | – | – | – | – | – | 63.2 mg 100ml-1 | 90% | 89.8 mg/100 mL | < 2500 mg/kg | –
Cc1cccc(N(C)c2cc(Cl)nc(OCC(=O)O)n2)c1C | 66.4 mg 100ml-1 | 87.2% | 1070 mg/kg | – | < 80.7 mg/100 mL | – | – | – | – | – | –
Cc1cccc(Oc2cc(Cl)nc(SCC(=O)O)n2)c1C | <67.7 mg 100ml-1 | 77% | 1290 mg/kg | – | < 56.4 mg/100 mL | – | – | – | – | – | –
Cc1cccc(Nc2cc(Cl)nc(SCC(=O)O)n2)c1C [PIRINIXIC ACID] | – | 75.1% | 1050 mg/kg | – | – | – | – | – | – | – | Liver weight ([5]; dose 50 mg/kg): 8.23 g 100g-1 and 8.88 g 100g-1
CN(C)c1nc(N)nc(Cl)n1 | – | – | – | – | – | – | <105.6 mg 100ml-1 | 85.4% | < 78.2 mg/100 mL | < 2000 mg/kg | –
Cc1cccc(Oc2cc(Cl)nc(N(C)C)n2)c1C | – | – | – | – | – | – | 76.7 mg 100ml-1 | 72.6% | 102 mg/100 mL | < 2000 mg/kg | –

Reference: ChEMBL document CHEMBL1122536, “Novel pyrimidine and 1,3,5-triazine hypolipidemic agents” (J Med Chem, 1984)
